Laboratory results reported in ChEMBL document CHEMBL3632558, “Synthesis, antimycobacterial and antibacterial activity of l-[(1R,2S)-2-fluorocyclopropyl]naphthyridone derivatives containing an oxime-functionalized pyrrolidine moiety” (2015).
≈ marks a conversion by molar mass, not a printed value.

Key:
Type in all cases: functional
Klebsiella pneumoniae [1] = experiment: Antibacterial activity against ESBL-positive Klebsiella pneumoniae 14-19 after 18 to 24 hrs
Outline: (§1)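 MIC by standard NCCLS reference procedure (M100-S11); lowest concentration of compound inhibiting visible bacterial growth after incubation at 35 °C for 18–24 h, read as complete inhibition of growth. Ciprofloxacin, levofloxacin and moxifloxacin run alongside as reference agents.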

Staphylococcus aureus [2] = experiment: Antibacterial activity against Staphylococcus aureus CMCC 26003 after 18 to 24 hrs; outline: as §1
[3] = system: Staphylococcus epidermidis; experiment: Antibacterial activity against methicillin-resistant Staphylococcus epidermidis 14-39 after 18 to 24 hrs
Pseudomonas aeruginosa [4] = experiment: Antibacterial activity against Pseudomonas aeruginosa 14-16 after 18 to 24 hrs; outline: as §1
Staphylococcus aureus [5] = experiment: Antibacterial activity against methicillin-sensitive Staphylococcus aureus 14-1 after 18 to 24 hrs; outline: as §1
Escherichia coli [6] = experiment: Antibacterial activity against Escherichia coli ATCC 25922 after 18 to 24 hrs; outline: as §1
[7] = system: Staphylococcus epidermidis; experiment: Antibacterial activity against methicillin-sensitive Staphylococcus epidermidis 14-2 after 18 to 24 hrs; outline: as §1
Escherichia coli [8] = experiment: Antibacterial activity against Escherichia coli 14-1 after 18 to 24 hrs; outline: as §1
Enterococcus faecium [9] = experiment: Antibacterial activity against Enterococcus faecium 14-5 after 18 to 24 hrs; outline: as §1
Pseudomonas aeruginosa [10] = experiment: Antibacterial activity against Pseudomonas aeruginosa 14-9 after 18 to 24 hrs; outline: as §1
[11] = system: Mycobacterium tuberculosis; experiment: Antimycobacterial activity against Mycobacterium tuberculosis H37Rv ATCC 27294 by alamar blue assay
Outline: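 Microplate Alamar Blue Assay; MIC is the lowest concentration giving ≥90% reduction in fluorescence relative to the mean of replicate bacterium-only controls. MDR strain 6133 is resistant to isoniazid and rifampicin.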

Enterococcus faecalis [12] = experiment: Antibacterial activity against Enterococcus faecalis 14-2 after 18 to 24 hrs; outline: as §1
Enterococcus faecium [13] = experiment: Antibacterial activity against Enterococcus faecium 14-1 after 18 to 24 hrs; outline: as §1
Enterococcus faecium [14] = experiment: Antibacterial activity against Enterococcus faecium 14-2 after 18 to 24 hrs; outline: as §1
Escherichia coli [15] = experiment: Antibacterial activity against ESBL-positive Escherichia coli 14-2 after 18 to 24 hrs; outline: as §1
Klebsiella pneumoniae [16] = experiment: Antibacterial activity against ESBL-positive Klebsiella pneumoniae 14-17 after 18 to 24 hrs; outline: as §1
Staphylococcus aureus [17] = experiment: Antibacterial activity against methicillin-resistant Staphylococcus aureus 14-5 after 18 to 24 hrs
Enterococcus faecalis [18] = experiment: Antibacterial activity against Enterococcus faecalis 14-1 after 18 to 24 hrs; outline: as §1
Staphylococcus aureus [19] = experiment: Antibacterial activity against methicillin-sensitive Staphylococcus aureus 14-4 after 18 to 24 hrs; outline: as §1
[20] = system: Staphylococcus epidermidis; experiment: Antibacterial activity against methicillin-resistant Staphylococcus epidermidis 14-37 after 18 to 24 hrs
Klebsiella pneumoniae [21] = experiment: Antibacterial activity against ESBL-positive Klebsiella pneumoniae 14-18 after 18 to 24 hrs; outline: as §1
Pseudomonas aeruginosa [22] = experiment: Antibacterial activity against Pseudomonas aeruginosa 14-14 after 18 to 24 hrs; outline: as §1
Pseudomonas aeruginosa [23] = experiment: Antibacterial activity against Pseudomonas aeruginosa 14-19 after 18 to 24 hrs; outline: as §1
Klebsiella pneumoniae [24] = experiment: Antibacterial activity against Klebsiella pneumoniae 14-1 after 18 to 24 hrs; outline: as §1
[25] = system: Staphylococcus epidermidis; experiment: Antibacterial activity against methicillin-resistant Staphylococcus epidermidis 14-21 after 18 to 24 hrs
Klebsiella pneumoniae [26] = experiment: Antibacterial activity against Klebsiella pneumoniae 14-2 after 18 to 24 hrs; outline: as §1
Klebsiella pneumoniae [27] = experiment: Antibacterial activity against Klebsiella pneumoniae 14-3 after 18 to 24 hrs; outline: as §1
Pseudomonas aeruginosa [28] = experiment: Antibacterial activity against Pseudomonas aeruginosa ATCC 27853 after 18 to 24 hrs; outline: as §1
Enterococcus faecium [29] = experiment: Antibacterial activity against Enterococcus faecium 14-6 after 18 to 24 hrs; outline: as §1
Staphylococcus aureus [30] = experiment: Antibacterial activity against methicillin-resistant Staphylococcus aureus 14-4 after 18 to 24 hrs
Escherichia coli [31] = experiment: Antibacterial activity against Escherichia coli 14-2 after 18 to 24 hrs; outline: as §1
Pseudomonas aeruginosa [32] = experiment: Antibacterial activity against Pseudomonas aeruginosa 14-15 after 18 to 24 hrs; outline: as §1
[33] = system: Staphylococcus epidermidis; experiment: Antibacterial activity against methicillin-resistant Staphylococcus epidermidis 14-22 after 18 to 24 hrs
Streptococcus pneumoniae = experiment: Antibacterial activity against Streptococcus pneumoniae ATCC 19615 after 18 to 24 hrs; outline: as §1
Klebsiella pneumoniae [34] = experiment: Antibacterial activity against Klebsiella pneumoniae 14-4 after 18 to 24 hrs; outline: as §1
Staphylococcus aureus [35] = experiment: Antibacterial activity against methicillin-sensitive Staphylococcus aureus 14-2 after 18 to 24 hrs; outline: as §1
Staphylococcus aureus [36] = experiment: Antibacterial activity against methicillin-sensitive Staphylococcus aureus 14-3 after 18 to 24 hrs; outline: as §1
Escherichia coli [37] = experiment: Antibacterial activity against ESBL-positive Escherichia coli 14-1 after 18 to 24 hrs; outline: as §1

Compound: NCC1CN(c2nc3c(cc2F)c(=O)c(C(=O)O)cn3[C@@H]2C[C@@H]2F)C/C1=N\OCc1ccc2c(c1)OCO2 (stereo partly specified)
- MIC (Klebsiella pneumoniae [1]): 128 µg/mL (≈ 243 µM)
- MIC (Staphylococcus aureus [2]): < 0.008 µg/mL
- MIC [3]: 8 µg/mL (≈ 15.2 µM)
- MIC (Pseudomonas aeruginosa [4]): 8 µg/mL (≈ 15.2 µM)
- MIC (Staphylococcus aureus [5]): 4 µg/mL (≈ 7.58 µM)
- MIC (Escherichia coli [6]): < 0.008 µg/mL
- MIC [7]: 32 µg/mL (≈ 60.7 µM)
- MIC (Escherichia coli [8]): 32 µg/mL (≈ 60.7 µM)
- MIC (Enterococcus faecium [9]): 8 µg/mL (≈ 15.2 µM)
- MIC (Pseudomonas aeruginosa [10]): 8 µg/mL (≈ 15.2 µM)
- MIC90 [11]: < 0.25 µg/mL
- MIC (Enterococcus faecalis [12]): < 0.008 µg/mL
- MIC (Enterococcus faecium [13]): 1 µg/mL (≈ 1.9 µM)
- MIC (Enterococcus faecium [14]): 1 µg/mL (≈ 1.9 µM)
- MIC (Escherichia coli [15]): 64 µg/mL (≈ 121 µM)
- MIC (Klebsiella pneumoniae [16]): 8 µg/mL (≈ 15.2 µM)
- MIC (Staphylococcus aureus [17]): 8 µg/mL (≈ 15.2 µM)
- MIC (Enterococcus faecalis [18]): 16 µg/mL (≈ 30.3 µM)
- MIC (Staphylococcus aureus [19]): < 0.008 µg/mL
- MIC [20]: 6 µg/mL (≈ 11.4 µM)
- MIC (Klebsiella pneumoniae [21]): 4 µg/mL (≈ 7.58 µM)
- MIC (Pseudomonas aeruginosa [22]): 8 µg/mL (≈ 15.2 µM)
- MIC (Pseudomonas aeruginosa [23]): 8 µg/mL (≈ 15.2 µM)
- MIC (Klebsiella pneumoniae [24]): 128 µg/mL (≈ 243 µM)
- MIC [25]: 4 µg/mL (≈ 7.58 µM)
- MIC (Klebsiella pneumoniae [26]): 128 µg/mL (≈ 243 µM)
- MIC (Klebsiella pneumoniae [27]): 128 µg/mL (≈ 243 µM)
- MIC (Pseudomonas aeruginosa [28]): 8 µg/mL (≈ 15.2 µM)
- MIC (Enterococcus faecium [29]): 4 µg/mL (≈ 7.58 µM)
- MIC (Staphylococcus aureus [30]): 16 µg/mL (≈ 30.3 µM)
- MIC (Escherichia coli [31]): 32 µg/mL (≈ 60.7 µM)
- MIC (Pseudomonas aeruginosa [32]): 8 µg/mL (≈ 15.2 µM)
- MIC [33]: 4 µg/mL (≈ 7.58 µM)
- MIC (Streptococcus pneumoniae): 0.03 µg/mL (≈ 0.0569 µM)
- MIC (Klebsiella pneumoniae [34]): 128 µg/mL (≈ 243 µM)
- MIC (Staphylococcus aureus [35]): < 0.008 µg/mL
- MIC (Staphylococcus aureus [36]): 8 µg/mL (≈ 15.2 µM)
- MIC (Escherichia coli [37]): 8 µg/mL (≈ 15.2 µM)

Compound: CO/N=C1\CN(c2nc3c(cc2F)c(=O)c(C(=O)O)cn3[C@@H]2C[C@@H]2F)CC1(C)CN (stereo partly specified)
- MIC (Klebsiella pneumoniae [1]): 128 µg/mL (≈ 304 µM)
- MIC (Staphylococcus aureus [2]): < 0.008 µg/mL
- MIC [3]: 8 µg/mL (≈ 19 µM)
- MIC (Pseudomonas aeruginosa [4]): 8 µg/mL (≈ 19 µM)
- MIC (Staphylococcus aureus [5]): 2 µg/mL (≈ 4.75 µM)
- MIC (Escherichia coli [6]): 0.03 µg/mL (≈ 0.0712 µM)
- MIC [7]: 16 µg/mL (≈ 38 µM)
- MIC (Escherichia coli [8]): 32 µg/mL (≈ 75.9 µM)
- MIC (Enterococcus faecium [9]): 4 µg/mL (≈ 9.49 µM)
- MIC (Pseudomonas aeruginosa [10]): 4 µg/mL (≈ 9.49 µM)
- MIC90 [11]: 0.372 µg/mL (≈ 0.883 µM)
- MIC (Enterococcus faecalis [12]): 0.125 µg/mL (≈ 0.297 µM)
- MIC (Enterococcus faecium [13]): 2 µg/mL (≈ 4.75 µM)
- MIC (Enterococcus faecium [14]): 2 µg/mL (≈ 4.75 µM)
- MIC (Escherichia coli [15]): 64 µg/mL (≈ 152 µM)
- MIC (Klebsiella pneumoniae [16]): 4 µg/mL (≈ 9.49 µM)
- MIC (Staphylococcus aureus [17]): 4 µg/mL (≈ 9.49 µM)
- MIC (Enterococcus faecalis [18]): 32 µg/mL (≈ 75.9 µM)
- MIC (Staphylococcus aureus [19]): 0.015 µg/mL (≈ 0.0356 µM)
- MIC [20]: 8 µg/mL (≈ 19 µM)
- MIC (Klebsiella pneumoniae [21]): 4 µg/mL (≈ 9.49 µM)
- MIC (Pseudomonas aeruginosa [22]): 8 µg/mL (≈ 19 µM)
- MIC (Pseudomonas aeruginosa [23]): 8 µg/mL (≈ 19 µM)
- MIC (Klebsiella pneumoniae [24]): 128 µg/mL (≈ 304 µM)
- MIC [25]: 2 µg/mL (≈ 4.75 µM)
- MIC (Klebsiella pneumoniae [26]): > 128 µg/mL
- MIC (Klebsiella pneumoniae [27]): 128 µg/mL (≈ 304 µM)
- MIC (Pseudomonas aeruginosa [28]): 2 µg/mL (≈ 4.75 µM)
- MIC (Enterococcus faecium [29]): 8 µg/mL (≈ 19 µM)
- MIC (Staphylococcus aureus [30]): 8 µg/mL (≈ 19 µM)
- MIC (Escherichia coli [31]): 32 µg/mL (≈ 75.9 µM)
- MIC (Pseudomonas aeruginosa [32]): 8 µg/mL (≈ 19 µM)
- MIC [33]: 8 µg/mL (≈ 19 µM)
- MIC (Streptococcus pneumoniae): 0.015 µg/mL (≈ 0.0356 µM)
- MIC (Klebsiella pneumoniae [34]): 64 µg/mL (≈ 152 µM)
- MIC (Staphylococcus aureus [35]): 0.015 µg/mL (≈ 0.0356 µM)
- MIC (Staphylococcus aureus [36]): < 0.008 µg/mL
- MIC (Escherichia coli [37]): 4 µg/mL (≈ 9.49 µM)
